High-throughput results deposited in PubChem by The Scripps Research Institute Molecular Screening Center.
In the library only some 1.9% were active in any assay of this set; here they are far more common.
PLCb3 inh – inhibitors of human phospholipase C beta3; Q01970; Purified PLC-beta3, fluorogenic substrate, fluorescence; inhibition, % at 12.2 µM; actives 0.18% (n = 370,000); AID 720704; in the data active = inhibition above about 11%;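 also: 0% = median of compound wells on plate and 100% = full blocker control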
ASAP1 inh – ASAP1 ArfGAP inhibition | inhibition, % at 16.5 µM | ASAP1-stimulated ARF1 GTP hydrolysis, GDP FP detection | actives 0.19% (n = 360,000); in the data active = inhibition above about 25%;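 also: 0% = vehicle with enzyme and substrate and 100% = no enzyme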
ARFGAP1 inh – inhibits rat ARF GTPase activating protein 1; Q62848; Arfgap1-stimulated ARF1 GTP hydrolysis, GDP FP detection; inhibition, % at 16.5 µM; actives 0.26% (n = 360,000);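 active = inhibition above a per-plate limit, mean inhibition of low control wells plus 3 SD, cut at about 25% in these data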;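 also: 0% = DMSO wells with enzyme and 100% = wells lacking Arfgap1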
Target sequence (Q62848 1-136 limits assumed): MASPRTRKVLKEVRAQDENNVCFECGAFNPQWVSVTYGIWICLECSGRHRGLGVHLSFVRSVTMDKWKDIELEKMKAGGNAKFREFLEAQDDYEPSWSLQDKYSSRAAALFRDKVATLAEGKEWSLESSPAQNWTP
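system = rat Arfgap1 catalytic domain, aa 1-136 | technique = FP, GDP Alexa 633 tracer displaced from anti-GDP antibody, 620/688 nm | compound = one concentration, 16.5 µM, DMSO 1.26% | medium = HEPES-based buffer, pH 7.5 | timing = compound-enzyme preincubation 20 min, reaction 120 min, detection 60 min, 25 °C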
sPLA2-III inh – Blocks human group III sPLA2 activity. Q9NZ20. QFRET BODIPY PC-A2 liposome hydrolysis, fluorescence. inhibition, % at 12.2 µM. actives 0.56% (n = 370,000);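 active = inhibition above mean plus 3 SD of compounds lying within the high and low control bounds, cut at about 19% in these data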;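 also: 0% = median of test compound wells and 100% = no enzyme DMSO wells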
Target sequence (Q9NZ20 whole entry, looked up): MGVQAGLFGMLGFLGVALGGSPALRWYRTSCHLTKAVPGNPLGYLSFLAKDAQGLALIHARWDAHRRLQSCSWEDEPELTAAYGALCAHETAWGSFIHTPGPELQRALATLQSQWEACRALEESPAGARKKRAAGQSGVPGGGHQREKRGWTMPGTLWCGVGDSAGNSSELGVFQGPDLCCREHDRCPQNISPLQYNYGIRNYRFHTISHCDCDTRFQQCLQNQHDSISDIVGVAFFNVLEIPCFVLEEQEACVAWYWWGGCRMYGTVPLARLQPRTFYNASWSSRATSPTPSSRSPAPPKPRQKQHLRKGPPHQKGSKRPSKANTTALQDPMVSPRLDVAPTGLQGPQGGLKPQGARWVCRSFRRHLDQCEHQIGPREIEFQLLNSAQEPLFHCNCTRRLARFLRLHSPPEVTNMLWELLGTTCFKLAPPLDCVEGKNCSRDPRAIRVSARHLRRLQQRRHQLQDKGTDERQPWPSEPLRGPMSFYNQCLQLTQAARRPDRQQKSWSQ
PLCg1 inh – inhibitors of human phospholipase C gamma1; actives 0.84% (n = 370,000); purified PLC-gamma1, fluorogenic substrate, fluorescence; inhibition, % at 12.2 µM
PLCgamma1 ctr – inhibits human PLC-gamma1 in PLC-beta3 counter-screen; AID 743258; inhibition, % at 12.3 µM; shares compounds with PLCg1 inh; actives 3.1% (n = 3,300); purified PLC-gamma1, fluorogenic substrate, fluorescence
PLCbeta3 conf – confirmation of human PLC-beta3 inhibitors | actives 1% (n = 3,300) | purified PLC-beta3, fluorogenic substrate fluorescence | shares compounds with PLCg1 inh | inhibition, % at 12.3 µM; in the data active = inhibition above about 11%
* marks the source's active call; other numbers are inactive results. Rule as the data show it, unless noted: active = inhibition above about 9.5%; inactive = the rest.

Screening COc1ccc(-c2cc(C3CCNCC3)[nH]n2)cc1 returned PLCb3 inh -1.1, ASAP1 inh 9.8, ARFGAP1 inh 6.0, sPLA2-III inh -19.5, PLCg1 inh 16.4*, PLCgamma1 ctr 8.3 and PLCbeta3 conf 1.3.
For CCN1Cc2nnn(Cc3ccccc3)c2-c2cc(N3CCCC3)ccc2S1(=O)=O the results were PLCb3 inh -64.3, sPLA2-III inh -1.4 and PLCg1 inh -52.1.
For CCn1c2ccccc2c2cc(C=NNC(=O)CSc3nc4ccccc4c(=O)n3-c3ccccc3)ccc21 the results were PLCb3 inh -47.4, sPLA2-III inh -1.7 and PLCg1 inh -39.3.
COc1ccccc1CNC(=O)c1c(N)n(CCCN2CCOCC2)c2nc3ccccc3nc12 was read as PLCb3 inh inactive, ASAP1 inh 17.3, ARFGAP1 inh -4.0, sPLA2-III inh -22.5 and PLCg1 inh inactive.
For CCOC(=O)c1csc(-c2sccc2Br)n1 the results were PLCb3 inh 0.7, ASAP1 inh -0.4, ARFGAP1 inh 8.5, sPLA2-III inh 4.2, PLCg1 inh 14.0*, PLCgamma1 ctr -3.7 and PLCbeta3 conf -4.0.
Screening Cc1ccc(NC(=O)C2C3CC4OC(=O)C2C4C3)cc1Cl (stereo not given) returned PLCb3 inh 4.6, ASAP1 inh -8.1, ARFGAP1 inh 11.9, sPLA2-III inh -0.5, PLCg1 inh 9.6*, PLCgamma1 ctr -6.3 and PLCbeta3 conf -6.2.
Screening Cc1ccccc1NC(=O)C1CC(=O)N(c2ccccc2F)C1 (stereo not given) returned PLCb3 inh 11.3*, ASAP1 inh -3.9, ARFGAP1 inh -1.4, sPLA2-III inh 7.0, PLCg1 inh 3.2, PLCgamma1 ctr -2.4 and PLCbeta3 conf -1.4.
For CCCC#C/C(CCC)=C1\c2ccccc2C(=O)N1c1ccccc1 the results were PLCb3 inh -10.4, ASAP1 inh -3.8, ARFGAP1 inh -0.7, sPLA2-III inh -3.4 and PLCg1 inh -5.5.
Screening COc1ccccc1CCNC(=O)COc1cccc2c1OC(C)(C)C2 returned PLCb3 inh -7.3, ASAP1 inh 1.6, ARFGAP1 inh 10.0, sPLA2-III inh 0.2 and PLCg1 inh 3.2.
For COc1ccc(OCc2cc(C(=O)NC(C)Cn3cncn3)no2)c(Cl)c1 (stereo not given) the results were PLCb3 inh -8.4, ASAP1 inh -9.7, ARFGAP1 inh -16.8, sPLA2-III inh -31.1, PLCg1 inh 10.7*, PLCgamma1 ctr -9.4 and PLCbeta3 conf -6.8.
CCN(CC)C(=O)c1cc2c(=O)oc3ccccc3c2s1 was read as PLCb3 inh 6.3, ASAP1 inh -18.0, ARFGAP1 inh 1.7, sPLA2-III inh 8.5, PLCg1 inh 10.6*, PLCgamma1 ctr -5.4 and PLCbeta3 conf -2.6.
`O=C(N[C@H](Cc1ccccc1)C(=O)N1CCN(CC(=O)N2CCCC2)CC1)[C@H]1O[C@@H](n2ccc(=O)[nH]c2=O)[C@H](O)[C@@H]1O` gave PLCb3 inh 5.0, ASAP1 inh -1.5, ARFGAP1 inh 2.0, sPLA2-III inh 7.8 and PLCg1 inh 2.9.
COc1cc(OC)cc(C(=O)NCCN2C(=O)C3C4C=CC(C4)C3C2=O)c1 (stereo not given) was read as PLCb3 inh 3.8, sPLA2-III inh -2.8 and PLCg1 inh 1.0.
`Cc1cccc(-c2cccc3c4c([nH]c23)[C@@H]2C[C@H](N(C)C(=S)Nc3ccc(C#N)cc3)[C@H]([C@H](C)O)CN2CC4)c1` gave PLCb3 inh -248.7, sPLA2-III inh 5.7 and PLCg1 inh -235.8.
`O=C1c2ccccc2C(=O)N1OCc1ccccc1[N+](=O)[O-]` gave PLCb3 inh 6.2, ASAP1 inh 1.9, ARFGAP1 inh 5.5, sPLA2-III inh 5.7, PLCg1 inh 13.0*, PLCgamma1 ctr 5.8 and PLCbeta3 conf 1.2.
Screening CCCCNC(=S)NNC(=O)c1csc(C)c1 returned PLCb3 inh 22.9*, ASAP1 inh -0.6, ARFGAP1 inh 10.5, sPLA2-III inh 17.0, PLCg1 inh 2.9, PLCgamma1 ctr -5.3 and PLCbeta3 conf 16.4*.
Screening CC1(C)CC(N2CCCC2)=CC(=[N+]2CCCCC2)C1 returned PLCb3 inh 5.0, ASAP1 inh -4.4, ARFGAP1 inh 7.1, sPLA2-III inh 6.7, PLCg1 inh 12.2*, PLCgamma1 ctr -5.2 and PLCbeta3 conf 3.1.
Screening N#Cc1cc(F)cc(OCCCN2CCC(C(O)(c3ccccc3)c3ccccc3)CC2)c1 returned PLCb3 inh 0.6, ASAP1 inh 5.9, ARFGAP1 inh 13.0, sPLA2-III inh -27.0 and PLCg1 inh 3.0.
`O=C(NC(=S)NCC1CCCO1)c1cccc([N+](=O)[O-])c1` (stereo not given) gave PLCb3 inh 11.9*, ASAP1 inh -15.1, ARFGAP1 inh 11.7, sPLA2-III inh 6.4, PLCg1 inh 9.6*, PLCgamma1 ctr -1.5 and PLCbeta3 conf 2.0.
COC(=O)c1cc(C(c2ccccc2O)C2CCCO2)n2cccc(C(C)(C)C)c12 (stereo not given) was read as PLCb3 inh -135.4, sPLA2-III inh 2.2 and PLCg1 inh -109.5.
O=C(Cn1nc(CNc2ccc(Cl)cc2)[n+]2c1CCCCC2)c1ccc(Br)cc1 was read as PLCb3 inh 3.5, ASAP1 inh 7.0, ARFGAP1 inh -4.5, sPLA2-III inh 0.3 and PLCg1 inh 3.7.
Screening COc1ccc(CN2CN3CCc4ccccc4C3CS2(=O)=O)cc1 (stereo not given) returned PLCb3 inh -0.6, sPLA2-III inh 11.6 and PLCg1 inh 2.1.
`CCOc1ccc(NC(=O)CN(C)C(=O)c2ccc(C)o2)cc1OCC` gave PLCb3 inh -1.2, ASAP1 inh 5.1, ARFGAP1 inh -2.8, sPLA2-III inh 7.6, PLCg1 inh 15.0*, PLCgamma1 ctr 4.5 and PLCbeta3 conf 3.1.
For CCCCNC(=O)C1(C)CCCCN1C(=O)c1cc2ccccc2s1 (stereo not given) the results were PLCb3 inh 13.1*, ASAP1 inh -8.2, ARFGAP1 inh -8.4, sPLA2-III inh 5.0, PLCg1 inh 4.5, PLCgamma1 ctr -1.1 and PLCbeta3 conf 3.7.
`Cc1nnc(SCC(=O)NC2CCCc3ccccc32)n1-c1ccccc1` (stereo not given) gave PLCb3 inh 4.7, ASAP1 inh -0.2, ARFGAP1 inh -4.0, sPLA2-III inh 1.7, PLCg1 inh 11.1*, PLCgamma1 ctr -5.9 and PLCbeta3 conf -5.6.
`COC(=O)C1CN(C2CCCC2)CCS(=O)(=O)N1Cc1ccc(Cl)cc1` (stereo not given) gave PLCb3 inh -5.2, sPLA2-III inh 10.9 and PLCg1 inh 0.5.
